Here are results for 5 compounds from ChEMBL document CHEMBL2346605, “4-Nerolidylcatechol and its synthetic analogues: antioxidant activity and toxicity evaluation” (Eur J Med Chem, 2013).

The test system of data set [1] is Radical scavenging activity. As to the kind of experiment: Antioxidant activity assessed as DPPH radical scavenging activity after 30 mins. The format is functional. An outline of the steps: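 Compound (500–0.48 µg/mL) mixed with DPPH, held 30 min at 25 °C in the dark, absorbance read at 517 nm. AA% = 100 − [(ABS_T − ABS_B)×100/ABS_C], with a compound + ethanol blank and a DPPH + ethanol negative control.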
For orientation: DPPH is a stable violet radical that fades when it is reduced.

Data set [2] can be described thus: Toxicity against human erythrocytes assessed as disruption of cell membrane after 1 hr by haemolytic assay. The format is cell-based, Erythrocyte. An outline of the steps: (§1)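 Erythrocytes from blood banks suspended as a 2% saline suspension. Incubated 1 h with compound (50–0.419 µg/mL). Triton X (5 mg/mL) used as positive control. Absorbance read at 450 nm. ANOVA with Tukey test, p < 0.05.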

Another data set deals with Erythrocyte. The data set can be described thus: Antioxidant activity against H2O2-induced oxidative stress in human erythrocyte membrane at 12.5 to 100 uM treated for 30 mins prior to H2O2 challenge measured after 3 hrs. The format is functional, cell membranes. An outline of the steps:
(§2)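 Erythrocytes from blood-bank samples, washed in saline phosphate with 1 mM NaN3 at 4 °C, plasma and white cells removed. Preincubated with compound 30 min at 37 °C, then brought to 2% haematocrit in PBS. Stress induced by H2O2 (300 μM), 3 h at 37 °C. Absorbance read at 540 nm. Mean ± S.D. of three experiments in duplicate.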

Data set [3] can be described thus: Toxicity against human erythrocytes assessed as hemolytic rate after 1 hr by haemolytic assay. The format is cell-based, Erythrocyte. The following applies: read-out: Activity. In a few lines: as §1
A short description of data set [4]: Toxicity against human erythrocytes assessed as hemolytic potential after 1 hr by haemolytic assay. The conditions noted are these: read-out: Activity. The format is cell-based, Erythrocyte. An outline of the steps:
as §1

A short description of data set [5]: Pro-oxidant activity in H2O2-stimulated human erythrocyte membrane assessed as increase in hemolysis at >35 uM treated for 30 mins prior to H2O2 challenge measured after 3 hrs. The format is ADME, cell-based. An outline of the steps:
as §2

Data set [6] can be described thus: Genotoxicity in human T lymphocytes assessed as proportion of cells with DNA damage at 25 uM after 1 hr by comet assay (reference value: 10%). The format is toxicity, cell-based. The conditions noted are these: t-cell.
In data set [7] the test system is Mus musculus. As to the kind of experiment: Acute toxicity in Swiss mouse assessed as agitation at 2000 mg/kg, po administered as single dose measured during 14 days after drug exposure. The conditions noted are these: in vivo, 336 h. The format is organism-based. Further details: dose 2000 mg/kg, route oral. In a few lines:
(§3)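 Female Swiss mice (eight weeks old, specific pathogen-free, kept at 22 °C with food and water ad libitum, acclimatised five days) were tested under OECD Test Guideline 423. Each received a single dose by oral gavage, n = 3. The starting dose came from the ICCVAM prediction model using 3T3 neutral red uptake IC50. Animals were observed individually during the first 30 min and periodically over 24 h, especially the first 4 h, then daily for 14 days.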

Data set [8] can be described thus: Genotoxicity in human T lymphocytes assessed as proportion of cells without DNA damage at 100 uM after 1 hr by comet assay (reference value: 90%). The format is toxicity, cell-based. The following applies: t-cell.
A short description of data set [9]: Myelosuppressive activity against Swiss mouse CFU-GM cells assessed as inhibition of cell growth and differentiation after 7 days. The format is cell-based. The conditions noted are these: 168 h. In a few lines: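 Swiss mouse bone marrow cells (1×10^5) in agar with 2× DMEM, mouse GM-CSF and bovine serum. Ethanolic compound solutions (534–4.17 μM) added, medium-only negative control. Incubated seven days, then CFU-GM colonies counted under 32× magnification. ANOVA.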

A short description of data set [10]: Genotoxicity in human T lymphocytes assessed as proportion of cells with DNA damage at 100 uM after 1 hr by comet assay (reference value: 10%). The format is toxicity, cell-based. The conditions noted are these: t-cell.
Data set [11] is described as follows: Genotoxicity in human T lymphocytes assessed as proportion of cells without DNA damage at 50 uM after 1 hr by comet assay (reference value: 90%). The format is toxicity, cell-based. The following applies: t-cell.
The nature of data set [12]: Genotoxicity in human T lymphocytes assessed as proportion of cells with DNA damage at 50 uM after 1 hr by comet assay (reference value: 10%). The format is toxicity, cell-based. The following applies: t-cell.
Data set [13] relates to Mus musculus. The data set can be described thus: Acute toxicity in Swiss mouse assessed as depression at 2000 mg/kg, po administered as single dose measured during 14 days after drug exposure. The format is organism-based. The following applies: in vivo, 336 h. Also noted: dose 2000 mg/kg, route oral. In a few lines: as §3
Data set [14] can be described thus: Acute toxicity in po dosed Swiss mouse administered as single dose measured for 14 days after drug exposure. The format is organism-based. The conditions noted are these: in vivo. An outline of the steps: as §3
For data set [15], the system named is Mus musculus. As to the kind of experiment: Acute toxicity in Swiss mouse assessed as animal's death at 2000 mg/kg, po administered as single dose measured during 14 days after drug exposure. The format is organism-based. Further details: dose 2000 mg/kg, route oral. The following applies: in vivo, 336 h. In a few lines: as §3
Data set [16] in a line: Genotoxicity in human T lymphocytes assessed as proportion of cells without DNA damage at 25 uM after 1 hr by comet assay (reference value: 90%). The format is toxicity, cell-based. The conditions noted are these: t-cell.

Values after ≈ are worked out from the molar mass of the structure shown. Active and inactive are the calls of the source. No cut-off for these calls is given here.

For `CC(C)=CCC/C(C)=C/CNc1ccc2c(c1)OCO2`, the result (in data set [1]; in the data set with Erythrocyte) was Active. The IC50 (as a rule, the concentration needed to halve the response being measured) at 1 hr in data set [2] turned out to be 18.3 µg/mL (≈ 67.1 µM). In addition, the hemolysis at 1 h in [3] was under 5%.
Turning to `CC(C)=CCC/C(C)=C/CNc1cc(C)nn1C`, the result in data set [1] was Active. The IC50 at 1 hr in data set [2] turned out to be 1.76 µg/mL (≈ 7.11 µM). For the same compound, the values for the hemolysis at 1 h in data set [4] and in data set [3] were 75% and over 5%, respectively. Further, the Activity result in [5] is on record as “Toxic”.
`CC(C)=CCC/C(C)=C/CNc1ccccc1`: the result (in data set [1]; in the data set on Erythrocyte) was Active. Besides, the IC50 at 1 hr in [2] is under 0.419 µg/mL. The hemolysis at 1 h in data set [3] was under 5%.
As for `CC(C)=CCC/C(C)=C/CN(c1ccc(O)cc1)S(C)(=O)=O`, the IC50 at 1 hr in data set [2] is under 0.419 µg/mL. In addition, the result with Erythrocyte was Active. In addition, the hemolysis at 1 h in data set [3] is under 5%.
Take `CC(C)=CCC/C(C)=C/CNc1ccc(O)cc1`: the Activity was 22% in data set [6]; “Toxic” in the data set on Mus musculus [7]; 70% in [8]; 30% in data set [10]; 72% in data set [11]; 28% in data set [12]. The Activity entry in the data set on Mus musculus [13] is recorded as “Toxic”; in the data set with Mus musculus [15], “Non-toxic”; in data set [16], 78%. Besides, the outcome (in [1]; in the data set with Erythrocyte) was Active. The IC50 in data set [9] was 460 µM. In addition, the IC50 at 1 hr in data set [2] is under 0.419 µg/mL. Also, in data set [14], the LD50 – broadly, the dose expected to kill half of the subjects tested – at 336 h is over 2000 mg/kg. Further, the hemolysis at 1 h in data set [3] is under 5%.
